Values after ≈ are worked out from the molar mass of the structure shown. Active and inactive are the calls of the source. No cut-off for these calls is given here. Where a SMILES comes first, the peptide text is derived from it. Bridges are numbered along the chain shown (N, C = ends). [ ]: non-standard residue; d: D form. The star is where a group is joined. X1 = CC[C@H](C)CCCCC(=O)*; Orn = NCCC[C@H](N)C(=O)O; Dab = NCC[C@H](N)C(=O)O

Data on three compounds can be found in ChEMBL document CHEMBL5154669, “G-Quadruplex DNA as a Target in Pathogenic Bacteria: Efficacy of an Extended Naphthalene Diimide Ligand and Its Mode of Action” (J Med Chem, 2022).

Assay [1] has as its system DNA. The assay can be described thus: Stabilization of Escherichia coli in G-quadruplex DNA GGG GGA GGA GGA CGG GGG assessed as change in melting temperature at 10 uM incubated for 16 hrs by FRET method. In kind it is nucleic-acid assay. The conditions noted are these: in the assay text read “by CD melting method” for “by FRET method”. The gist of the method:
(§1)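 Readout was CD melting, not FRET: 2.5 μM oligonucleotide in 10 mM lithium cacodylate pH 7.4 with KCl set per sequence (initial Tm 60-70 °C). Annealed 95 °C 5 min, cooled to room temperature over 4 h, then ligand 10 μM (4 equiv) equilibrated 16 h at 20 °C. Ellipticity at 260 nm tracked every 0.1 °C, 20-95 °C at 5 °C/min; Tm by van't Hoff two-state fit.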

In assay [2] the test system is Bacillus cereus. The assay can be described thus: Antibacterial activity against Bacillus cereus ATCC 14579 assessed as inhibition of bacterial growth incubated for 20 hrs by CLSI based broth microdilution method. The assay is classed as functional. The gist of the method:
(§2)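 Broth microdilution in cation-adjusted Mueller-Hinton broth following CLSI guidelines. DMSO stocks were at 10 mM; compounds were twofold serially diluted over 128 to 2 μM. The inoculum was at 5 × 10⁵, prepared from colonies grown 20 h at 37 °C and adjusted to 0.5 McFarland. Plates ran 20 h at 37 °C with OD600 read-out. MIC was the lowest concentration inhibiting visible growth, in triplicate.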

In assay [3] the test system is DNA. The assay can be described thus: Stabilization of Staphylococcus aureus in G Quadruplex DNA GGGGCTAATTGGGGCTGGTGG assessed as change in melting temperature at 10 uM incubated for 16 hrs by […]. The assay is classed as nucleic-acid assay. The gist of the method:
as §1

Assay [4] has as its system DNA. Description: Stabilization of Escherichia coli in G-quadruplex DNA GGG GGA GGA GGA CGG GGG assessed as melting temperature at 10 uM incubated for 16 hrs by […]. In kind it is nucleic-acid assay. The gist of the method: as §1
Assay [5] relates to Enterococcus faecium. The assay can be described thus: Antibacterial activity against Enterococcus faecium LMG 16003 assessed as inhibition of bacterial growth incubated for 20 hrs by CLSI based broth microdilution method. The assay is classed as functional. The gist of the method: as §2
Assay [6] has as its system DNA. The assay can be described thus: Stabilization of Escherichia coli in G-quadruplex DNA GGT GGG GAG GGG TAA GGG G assessed as change in melting temperature at 10 uM incubated for 16 hrs by FRET method. In kind it is nucleic-acid assay. The conditions noted are these: in the assay text read “by CD melting method” for “by FRET method”. The gist of the method: as §1

For assay [7], the system named is DNA. Description: Stabilization of Escherichia coli in G-quadruplex DNA GGT GGG GAG GGG TAA GGG G assessed as melting temperature at 10 uM incubated for 16 hrs by […]. In kind it is nucleic-acid assay. The gist of the method: as §1
Another assay has as its system Acinetobacter baumannii. The assay can be described thus: Antibacterial activity against Acinetobacter baumannii LMG 01041 assessed as inhibition of bacterial growth incubated for 20 hrs by CLSI based broth microdilution method. In kind it is functional. The gist of the method:
as §2

In assay [8] the test system is DNA. Description: Stabilization of Escherichia coli in G-quadruplex DNA GGG GCG GGG TGG GTT GG assessed as melting temperature at 10 uM incubated for 16 hrs by FRET method. The assay is classed as nucleic-acid assay.
The subject of assay [9] is Enterococcus faecalis. Description: Antibacterial activity against Enterococcus faecalis V583 assessed as inhibition of bacterial growth incubated for 20 hrs by CLSI based broth microdilution method. The assay is classed as functional. The gist of the method: as §2
For assay [10], the system named is Staphylococcus aureus. The assay can be described thus: Antibacterial activity against Staphylococcus aureus LMG 8224 assessed as inhibition of bacterial growth incubated for 20 hrs by CLSI based broth microdilution method. The assay is classed as functional. The gist of the method:
as §2

In assay [11] the test system is Enterococcus faecalis. The assay can be described thus: Antibacterial activity against Enterococcus faecalis LMG 16216 assessed as inhibition of bacterial growth incubated for 20 hrs by CLSI based broth microdilution method. In kind it is functional. The gist of the method: as §2
Assay [12] relates to DNA. Description: Stabilization of Staphylococcus aureus in G-quadruplex DNA GGGTTTGGGGCGGCGGTTGG assessed as melting temperature at 10 uM incubated for 16 hrs by […]. The assay is classed as nucleic-acid assay. The gist of the method: as §1
The test system of assay [13] is DNA. Description: Stabilization of Escherichia coli in G-quadruplex DNA GGG GCG GGG TGG GTT GG assessed as change in melting temperature at 10 uM incubated for 16 hrs by CD melting method.
Assay [14] relates to Staphylococcus aureus. The assay can be described thus: Antibacterial activity against Staphylococcus aureus LMG 15975 assessed as inhibition of bacterial growth incubated for 20 hrs by CLSI based broth microdilution method. In kind it is functional. The gist of the method:
as §2

Assay [15] relates to Bacillus cereus. Description: Antibacterial activity against Bacillus cereus ATCC 10987 assessed as inhibition of bacterial growth incubated for 20 hrs by CLSI based broth microdilution method. In kind it is functional. The gist of the method: as §2
For a further assay, the system named is Enterobacter cloacae. The assay can be described thus: Antibacterial activity against Enterobacter cloacae LMG 02783 assessed as inhibition of bacterial growth incubated for 20 hrs by CLSI based broth microdilution method. The assay is classed as functional. The gist of the method:
as §2

In the next assay the test system is Klebsiella pneumoniae. Description: Antibacterial activity against Klebsiella pneumoniae LMG 20218 assessed as inhibition of bacterial growth incubated for 20 hrs by CLSI based broth microdilution method. In kind it is functional. The gist of the method:
as §2

In assay [16] the test system is DNA. The assay can be described thus: Stabilization of Staphylococcus aureus in G-quadruplex DNA GGGTTTGGGGCGGCGGTTGG assessed as change in melting temperature at 10 uM incubated for 16 hrs by FRET method. The assay is classed as nucleic-acid assay.
For assay [17], the system named is DNA. Description: Stabilization of Staphylococcus aureus in G Quadruplex DNA GGGGCTAATTGGGGCTGGTGG assessed as melting at 10 uM incubated for 16 hrs temperature by […]. The assay is classed as nucleic-acid assay. The gist of the method: as §1
Assay [18] has as its system Enterococcus faecalis. The assay can be described thus: Antibacterial activity against Enterococcus faecalis LMG 08222 assessed as inhibition of bacterial growth incubated for 20 hrs by CLSI based broth microdilution method. The assay is classed as functional. The gist of the method:
as §2

Another assay relates to Klebsiella aerogenes. The assay can be described thus: Antibacterial activity against Enterobacter aerogenes LMG 02094 assessed as inhibition of bacterial growth incubated for 20 hrs by CLSI based broth microdilution method. In kind it is functional. The gist of the method:
as §2

Assay [19] has as its system DNA. The assay can be described thus: Stabilization of Staphylococcus aureus in G-quadruplex DNA GGA AGG AGG GGT GAC AGG G assessed as melting temperature at 10 uM incubated for 16 hrs […]. The assay is classed as nucleic-acid assay. The gist of the method: as §1
The subject of assay [20] is DNA. The assay can be described thus: Stabilization of Staphylococcus aureus in G-quadruplex DNA GGA AGG AGG GGT GAC AGG G assessed as change in melting temperature at 10 uM incubated for 16 hrs by […]. The assay is classed as nucleic-acid assay. The gist of the method:
as §1

Assay [21] deals with Staphylococcus aureus. Description: Antibacterial activity against Staphylococcus aureus LMG 10147 assessed as inhibition of bacterial growth incubated for 20 hrs by CLSI based broth microdilution method. In kind it is functional. The gist of the method: as §2
A further assay has as its system Pseudomonas aeruginosa. Description: Antibacterial activity against Pseudomonas aeruginosa LMG 6395 assessed as inhibition of bacterial growth incubated for 20 hrs by CLSI based broth microdilution method. The assay is classed as functional. The gist of the method: as §2
The test system of assay [22] is Escherichia coli. Description: Antibacterial activity against Escherichia coli LMG 8223 assessed as inhibition of bacterial growth incubated for 20 hrs by CLSI based broth microdilution method. The assay is classed as functional. The gist of the method:
as §2

Assay [23] concerns Enterococcus faecium. The assay can be described thus: Antibacterial activity against Enterococcus faecium LMG 11423 assessed as inhibition of bacterial growth incubated for 20 hrs by CLSI based broth microdilution method. The note with it: LMG 11423, 20 h.
The subject of the next assay is Salmonella enterica. The assay can be described thus: Antibacterial activity against Salmonella enterica LMG 07233 assessed as inhibition of bacterial growth incubated for 20 hrs by CLSI based broth microdilution method. In kind it is functional. The gist of the method: as §2
Assay [24] relates to Staphylococcus epidermidis. Description: Antibacterial activity against Staphylococcus epidermidis Tu3298 assessed as inhibition of bacterial growth incubated for 20 hrs by CLSI based broth microdilution method. The assay is classed as functional. The gist of the method:
as §2

In assay [25] the test system is Staphylococcus aureus. The assay can be described thus: Bacteriolytic activity against Staphylococcus aureus LMG 8224 incubated for 2 hrs. In kind it is functional, organism-based. The gist of the method: (§3)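 Cultures grown 20 h were washed three times in HEPES with 5% glucose, adjusted to OD600 0.5 and exposed at 37 °C. OD600 was followed every 15 min for 2 h. Controls for E. coli were polymyxin B (2 μM) and erythromycin (32 μM). Controls for Gram-positive strains were gramicidin S (2 μM) and chloramphenicol (16 μM). Cells were then spotted on cMHB agar, 20 h, 37 °C, in triplicate.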

For assay [26], the system named is Enterococcus faecium. The assay can be described thus: Bacteriolytic activity against Enterococcus faecium LMG 16003 incubated for 2 hrs. In kind it is functional, organism-based. The gist of the method:
as §3

In assay [27] the test system is Escherichia coli. The assay can be described thus: Bacteriolytic activity against Escherichia coli LMG 8223 incubated for 2 hrs. The assay is classed as functional, organism-based. The gist of the method: as §3
Assay [28] deals with Bacillus cereus. The assay can be described thus: Bacteriolytic activity against Bacillus cereus ATCC 10987 incubated for 2 hrs. In kind it is functional, organism-based. The gist of the method:
as §3

Take `CCCNc1cc2c3c(ccc4c3c1C(=O)N(CCCN(C)C)C4=O)C(=O)N(CCCN(C)C)C2=O`: the ΔTm amounted to 22.8 °C in the assay on DNA [1]; 16.6 °C with DNA [3]; 12.2 °C in the assay with DNA [6]; 14.3 °C in the assay with DNA [13]; 14.9 °C in the assay with DNA [16]; 12 °C with DNA [20]. For the same compound, the minimum inhibitory concentration (MIC) in the assay with Bacillus cereus [2] amounted to 64 µM (≈ 31.6 µg/mL); with Enterococcus faecium [5], 16 µM (≈ 7.9 µg/mL); in the assay with Acinetobacter baumannii it was 64 µM (≈ 31.6 µg/mL); in the assay with Enterococcus faecalis [9] it was 32 µM (≈ 15.8 µg/mL); in the assay on Staphylococcus aureus [10] it was 128 µM (≈ 63.2 µg/mL); in the assay on Enterococcus faecalis [11] it was 32 µM (≈ 15.8 µg/mL). Further, the minimal inhibitory concentration (MIC) with Staphylococcus aureus [14] was 128 µM (≈ 63.2 µg/mL); in the assay with Bacillus cereus [15], 64 µM (≈ 31.6 µg/mL); in the assay with Enterobacter cloacae, greater than 128 µM; in the assay with Klebsiella pneumoniae, greater than 128 µM; in the assay on Enterococcus faecalis [18], 64 µM (≈ 31.6 µg/mL); with Klebsiella aerogenes, 64 µM (≈ 31.6 µg/mL). Also, the MIC is 128 µM (≈ 63.2 µg/mL) in the assay on Staphylococcus aureus [21]; greater than 128 µM with Pseudomonas aeruginosa; greater than 128 µM in the assay on Escherichia coli [22]; 16 µM (≈ 7.9 µg/mL) with Enterococcus faecium [23]; greater than 128 µM with Salmonella enterica; 128 µM (≈ 63.2 µg/mL) in assay [24]. The Tm with DNA [4] was determined as 92.8 °C; in the assay with DNA [7], 72.2 °C; in the assay with DNA [8] it was 78 °C; in the assay on DNA [12], 74.3 °C; in the assay on DNA [17], 77.6 °C; in the assay with DNA [19], 76.2 °C.

Regarding `CC(C)C[C@@H]1NC(=O)[C@H](CCCN)NC(=O)[C@H](C(C)C)NC(=O)[C@@H]2CCCN2C(=O)[C@@H](Cc2ccccc2)NC(=O)[C@H](CC(C)C)NC(=O)[C@H](CCCN)NC(=O)[C@H](C(C)C)NC(=O)[C@@H]2CCCN2C(=O)[C@@H](Cc2ccccc2)NC1=O` (cyclo(V[Orn]L[dF]PV[Orn]L[dF]P)), the result in the assay with Staphylococcus aureus [25], in the assay with Enterococcus faecium [26], in the assay on Escherichia coli [27] and in the assay with Bacillus cereus [28] was Active.

Take `CC[C@H](C)CCCCC(=O)N[C@@H](CCN)C(=O)N[C@H](C(=O)N[C@@H](CCN)C(=O)N[C@H]1CCNC(=O)[C@H]([C@@H](C)O)NC(=O)[C@H](CCN)NC(=O)[C@H](CCN)NC(=O)[C@H](CC(C)C)NC(=O)[C@@H](Cc2ccccc2)NC(=O)[C@H](CCN)NC1=O)[C@@H](C)O` (X1-[Dab]T[Dab][Dab][Dab][dF]L[Dab][Dab]T; lactam 4-C): the result in the assay with Staphylococcus aureus [25], in the assay on Enterococcus faecium [26], with Escherichia coli [27] and in the assay on Bacillus cereus [28] was Active.
